Legend:
[1] = target: T1, Plekha7 (D175K) PH domain (Homo sapiens, UniProt Q6IQ23, D175K); assay: Isothermal titration calorimetry; assay type: binding; details: ITC, diC8-PI, D175K mutant versus wild-type PH domain
T1 sequence (Q6IQ23 164-298 D175K): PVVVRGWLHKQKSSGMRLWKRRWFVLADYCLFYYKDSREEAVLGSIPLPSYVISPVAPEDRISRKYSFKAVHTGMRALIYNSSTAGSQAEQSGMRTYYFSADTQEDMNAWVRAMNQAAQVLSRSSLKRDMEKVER
Procedure, shortened: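 Human Plekha7 PH domain (residues 164–298, D175K mutant alongside wild type) was GST-vector expressed in E. coli BL21. ITC was run at 23 °C: 50 µM PH domain titrated with 0.5–1.0 mM diC8-phosphoinositides (PI(3,4)P2, PI(3,5)P2, PI(4,5)P2, PI(3,4,5)P3) in 30 mM NaCl, 15 mM Tris pH 7.6, 0.2 mM TCEP. Integrated heats were fit to a single-site model for Kd, reported as mean with SD.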

[2] = target: Plekha7-GFP (Pleckstrin homology domain containing, family A member 7, GFP fusion) (human) (UniProt Q6IQ23); assay: FRET or BRET
wild type KRas CRC cells = assay: Growth of wild type KRas CRC cells; assay type: cell-based; details: wild type KRas CRC cells (Figure S12C)
mutant KRas CRC cells = assay: Growth of mutant KRas CRC cells; assay type: cell-based; details: mutant KRas CRC cells (Figure S12C)
mutant BRaf CRC cells = assay: Growth of mutant BRaf CRC cells; assay type: cell-based; details: mutant BRaf CRC cells (Figure S12C)

Sequence of Plekha7-GFP (Pleckstrin homology domain containing, family A member 7, GFP fusion) (human) (Q6IQ23 whole entry, the tested form may be a part): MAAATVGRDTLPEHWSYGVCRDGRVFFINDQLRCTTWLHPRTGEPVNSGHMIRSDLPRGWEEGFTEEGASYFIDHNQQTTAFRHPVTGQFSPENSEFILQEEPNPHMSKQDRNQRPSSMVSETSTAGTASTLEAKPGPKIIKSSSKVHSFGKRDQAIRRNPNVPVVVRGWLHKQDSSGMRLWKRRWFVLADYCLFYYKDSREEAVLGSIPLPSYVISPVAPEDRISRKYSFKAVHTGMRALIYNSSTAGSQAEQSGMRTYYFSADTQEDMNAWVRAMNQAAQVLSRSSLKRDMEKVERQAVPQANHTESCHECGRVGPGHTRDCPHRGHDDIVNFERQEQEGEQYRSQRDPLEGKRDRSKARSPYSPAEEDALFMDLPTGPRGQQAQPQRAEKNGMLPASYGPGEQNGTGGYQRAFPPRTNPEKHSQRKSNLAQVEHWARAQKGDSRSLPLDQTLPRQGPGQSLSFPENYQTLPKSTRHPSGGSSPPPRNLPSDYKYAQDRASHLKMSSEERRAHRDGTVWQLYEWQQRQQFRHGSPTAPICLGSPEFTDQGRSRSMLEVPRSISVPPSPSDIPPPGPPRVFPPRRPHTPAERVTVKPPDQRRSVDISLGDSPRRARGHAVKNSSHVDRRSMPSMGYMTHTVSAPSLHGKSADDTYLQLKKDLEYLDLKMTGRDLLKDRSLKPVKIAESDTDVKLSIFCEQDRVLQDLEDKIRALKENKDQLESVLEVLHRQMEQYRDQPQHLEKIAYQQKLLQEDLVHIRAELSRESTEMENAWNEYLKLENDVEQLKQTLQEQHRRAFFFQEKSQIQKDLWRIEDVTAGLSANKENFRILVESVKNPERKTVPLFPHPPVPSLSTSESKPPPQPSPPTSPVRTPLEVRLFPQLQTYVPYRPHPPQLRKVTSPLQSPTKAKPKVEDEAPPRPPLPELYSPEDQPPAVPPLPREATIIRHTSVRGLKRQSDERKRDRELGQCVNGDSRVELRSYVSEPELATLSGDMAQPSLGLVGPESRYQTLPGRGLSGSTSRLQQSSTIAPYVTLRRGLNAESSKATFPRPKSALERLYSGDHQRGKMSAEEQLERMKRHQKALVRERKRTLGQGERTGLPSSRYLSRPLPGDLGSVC

increase in affinity for Plekha7 (D175K) compared with the wild-type protein [1] [fold] | Molecule | effect on growth of wild type KRas CRC cells (wild type KRas CRC cells) | inhibition of mutant KRas CRC cell growth (mutant KRas CRC cells) | further results
– | CCCCCCCC(=O)OC[C@H](COP(=O)(O)O[C@@H]1[C@H](O)[C@H](O)[C@@H](OP(=O)(O)O)[C@H](OP(=O)(O)O)[C@H]1O)OC(=O)CCCCCCC [PI(4,5)P2] | – | – | change of affinity for Plekha7 (D175K) compared with wild-type [1]: did not change
10 | CCCCCCCC(=O)OC[C@H](COP(=O)(O)O[C@H]1[C@H](O)[C@@H](O)[C@H](OP(=O)(O)O)[C@@H](OP(=O)(O)O)[C@H]1O)OC(=O)CCCCCCC [PI(3,4)P2] | – | – | –
– | wild-type KRas-RFP (from UniProt P01116 1-189) (natural protein) | – | – | average fluorescence lifetime of Plekha7-GFP [2]: 1.9 ns
– | CCCCCCCCCCCCCCCCCCOC[C@H](COP(=O)(O)OC1C(O)[C@@H](O)C(O)C[C@H]1O)OC (stereo partly drawn) [DPIEL] | without affecting the growth | selective inhibition | –
– | CC1(C)Oc2ccc(-c3csc(Cn4nc(CCO)c5ccccc5c4=O)n3)cc2O1 [PHT-7704, 2-((4-(2,2-dimethylbenzo[d][1,3]dioxol-5-yl)thiazol-2-yl)methyl)-4-(2-hydroxyethyl)phthalazin-1(2H)-one] | without affecting the growth | selective inhibition | inhibition of growth of mutant BRaf CRC cells (mutant BRaf CRC cells): inhibited the growth
10 | CCCCCCCC(=O)OC[C@H](COP(=O)(O)O[C@H]1[C@H](O)[C@@H](OP(=O)(O)O)[C@H](OP(=O)(O)O)[C@@H](OP(=O)(O)O)[C@H]1O)OC(=O)CCCCCCC [PI(3,4,5)P3] | – | – | –

From PMC8925131 (Experimental cell research, 2021)
